# Experimental data published in ChEMBL document CHEMBL4627281, “A small molecule inhibitor of PCSK9 that antagonizes LDL receptor binding via interaction with a cryptic PCSK9 binding groove” (Bioorg Med Chem, 2020).
# Activity calls are given as the source filed them. The calls are words filed in the database; no cut-off is given here.
# Tests used:
# [1] = molecular target: PCSK9/LDLR (Homo sapiens, UniProt Q8NBP7); assay: Inhibition of recombinant human His-tagged PCSK9 interaction with recombinant LDLR AB domain (unknown origin) measured after 3 hrs by horseradish peroxidase-coupled TMB substrate based spectrophotometry; type: protein assay
# Method in brief: (§1)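 ELISA plates pre-coated with LDLR-EGF-AB domain. Compounds serially diluted from 10 mM DMSO stocks in reaction buffer, with 7 ng His-tagged human PCSK9 added, 3 h at room temperature with shaking. Binding detected with biotinylated anti-His antibody (1 h), then HRP-streptavidin (20 min), then substrate (15 min); absorbance read at 450/540 nm. IC50 taken from the % inhibition curve.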
# [2] = molecular target: Mast/stem cell growth factor receptor Kit (Homo sapiens, UniProt P10721); assay: Inhibition of recombinant human N-terminal GST-tagged c-Kit (544 to end residues) expressed in baculovirus infected Sf21 insect cells using FAM-labelled P22 peptide as substrate preincubated for 10 mins followed by substrate addition and measured after 1 hr in presence of ATP by fluorescence assay
# [3] = molecular target: Tyrosine-protein kinase ABL1 (Homo sapiens, UniProt P00519); assay: (§2) Inhibition of recombinant human N-terminal His-tagged Abl (2 to 1130 residues) expressed in baculovirus expression system using FAM-labelled P2 peptide as substrate preincubated for 10 mins followed by substrate addition and measured after 1 hr in presence of ATP by fluorescence assay
# [4] = molecular target: Platelet-derived growth factor receptor beta (Homo sapiens, UniProt P09619); assay: as §2, with “GST-tagged PDGFRbeta cytoplasmic domain (557” for “His-tagged Abl (2”, “1106” for “1130”, “P22” for “P2”
# [5] = molecular target: Proto-oncogene tyrosine-protein kinase Src (Homo sapiens, UniProt P12931); assay: Inhibition of recombinant human full-length N-terminal GST-tagged SRC (1 to 536 residues) expressed in baculovirus expression system using FAM-labelled P4 peptide as substrate preincubated for 10 mins followed by substrate addition and measured after 1 hr in presence of ATP by fluorescence assay
# [6] = Clearance in CD1 mouse at 0.4 mg/kg, iv administered as cassette dose measured upto 24 hrs by LC-MS/MS analysis; type: ADME, organism-based; settings: in vivo
# Method in brief: (§3)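 Male CD1 mice (second cassette 28–29 g, 7–8 weeks) given one IV 5-in-1 cassette at 0.4 mg/kg per compound in 5% DMAC/5% Solutol HS15/90% saline. Blood (~20 µL) into K2EDTA from the facial vein at 0.083–24 h, terminal bleed by cardiac puncture under isoflurane. Blood diluted with deionised water, stored at −80 °C, analysed by positive-ESI mass spectrometry.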
# [7] = Volume of distribution at steady state in CD1 mouse at 0.4 mg/kg, iv administered as cassette dose measured upto 24 hrs by LC-MS/MS analysis; type: ADME, organism-based; settings: in vivo, read-out: Vdss; method in brief: as §3
# [8] = Terminal half life in CD1 mouse at 0.4 mg/kg, iv administered as cassette dose measured upto 24 hrs by LC-MS/MS analysis; type: ADME, organism-based; settings: in vivo, read-out: beta t1/2 (converted); method in brief: as §3
# [9] = AUClast in CD1 mouse at 0.4 mg/kg, iv administered as cassette dose measured upto 24 hrs by LC-MS/MS analysis; type: ADME, organism-based; set-up: time < 24 hr, dose 0.4 mg/kg, route intravenous; settings: in vivo; method in brief: as §3
# [10] = AUCinfinity in CD1 mouse at 0.4 mg/kg, iv administered as cassette dose measured upto 24 hrs by LC-MS/MS analysis; type: ADME, organism-based; set-up: dose 0.4 mg/kg, route intravenous, time infinity; settings: in vivo; method in brief: as §3
# [11] = Mean residence time (0 to infinity) in CD1 mouse at 0.4 mg/kg, iv administered as cassette dose measured upto 24 hrs by LC-MS analysis; type: ADME, organism-based; settings: in vivo; method in brief: as §3
# [12] = tested on: PCSK9/LDLR (Homo sapiens), Q8NBP7+P01130 [D374Y]; assay: Inhibition of PCSK9 D374Y mutant (unknown origin) and LDLR protein-protein interaction in human HepG2 cells assessed as increase in Bodipy FL-labelled LDL uptake preincubated for 16 hrs followed by Bodipy FL-labelled LDL addition and measured after 4 hrs by fluorescence assay; type: cell-based
# Method in brief: (§4)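 HepG2 cells seeded at 2 × 10^5 cells/mL and attached overnight, then incubated 16 h with PCSK9-D374Y (2 μg/mL) plus compound (0.1 or 1 µM). Medium replaced with 10 μg/mL Bodipy FL LDL for 4 h. Cells washed with warm PBS; fluorescence read at ex 485/em 530 nm. Mean ± S.D.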
# [13] = molecular target: PCSK9/LDLR (Homo sapiens) (UniProt Q8NBP7+P01130); assay: Inhibition of recombinant human His-tagged PCSK9 interaction with recombinant LDLR AB domain (unknown origin) at higher concentration measured after 3 hrs by horseradish peroxidase-coupled TMB substrate based spectrophotometry relative to control; type: protein assay; method in brief: as §1
# [14] = tested on: PCSK9/LDLR (Homo sapiens), Q8NBP7+P01130 [D374Y]; assay: Inhibition of PCSK9 D374Y mutant (unknown origin) and LDLR protein-protein interaction in human HepG2 cells assessed as increase in Bodipy FL-labelled LDL uptake at 0.1 or 1 uM preincubated for 16 hrs followed by Bodipy FL-labelled LDL addition and measured after 4 hrs by fluorescence assay; type: cell-based; method in brief: as §4
# Platelet-derived growth factor receptor beta, sequence (P09619 whole entry, the tested form may be a part): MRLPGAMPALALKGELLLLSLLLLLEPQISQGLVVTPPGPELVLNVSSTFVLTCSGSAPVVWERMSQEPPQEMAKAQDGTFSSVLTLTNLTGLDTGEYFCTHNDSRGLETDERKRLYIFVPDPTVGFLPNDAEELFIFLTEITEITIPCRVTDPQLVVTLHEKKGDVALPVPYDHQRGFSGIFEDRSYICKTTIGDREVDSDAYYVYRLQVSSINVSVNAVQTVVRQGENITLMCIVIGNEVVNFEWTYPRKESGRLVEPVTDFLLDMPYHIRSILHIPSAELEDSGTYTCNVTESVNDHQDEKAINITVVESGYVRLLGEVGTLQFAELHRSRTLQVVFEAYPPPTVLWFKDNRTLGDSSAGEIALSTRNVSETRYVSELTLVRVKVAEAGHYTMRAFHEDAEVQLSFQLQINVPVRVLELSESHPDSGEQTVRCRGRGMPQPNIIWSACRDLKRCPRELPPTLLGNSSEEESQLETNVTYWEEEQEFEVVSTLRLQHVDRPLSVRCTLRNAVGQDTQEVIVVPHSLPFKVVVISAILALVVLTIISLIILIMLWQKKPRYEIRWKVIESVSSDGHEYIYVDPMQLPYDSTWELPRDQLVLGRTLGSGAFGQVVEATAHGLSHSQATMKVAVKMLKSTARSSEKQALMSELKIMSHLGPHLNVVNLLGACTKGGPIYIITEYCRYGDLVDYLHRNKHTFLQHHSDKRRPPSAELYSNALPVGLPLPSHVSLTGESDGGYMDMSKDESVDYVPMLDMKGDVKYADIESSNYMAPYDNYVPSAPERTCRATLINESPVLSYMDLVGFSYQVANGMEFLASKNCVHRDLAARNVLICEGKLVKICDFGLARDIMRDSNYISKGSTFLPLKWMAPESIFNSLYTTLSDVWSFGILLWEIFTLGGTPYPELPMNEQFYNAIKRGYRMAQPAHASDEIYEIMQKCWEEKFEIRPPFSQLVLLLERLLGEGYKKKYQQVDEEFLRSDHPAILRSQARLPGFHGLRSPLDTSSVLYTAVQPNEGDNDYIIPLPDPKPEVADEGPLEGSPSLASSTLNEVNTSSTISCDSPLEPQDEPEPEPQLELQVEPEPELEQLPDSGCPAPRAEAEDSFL
# Proto-oncogene tyrosine-protein kinase Src, sequence (P12931 2-536 limits assumed): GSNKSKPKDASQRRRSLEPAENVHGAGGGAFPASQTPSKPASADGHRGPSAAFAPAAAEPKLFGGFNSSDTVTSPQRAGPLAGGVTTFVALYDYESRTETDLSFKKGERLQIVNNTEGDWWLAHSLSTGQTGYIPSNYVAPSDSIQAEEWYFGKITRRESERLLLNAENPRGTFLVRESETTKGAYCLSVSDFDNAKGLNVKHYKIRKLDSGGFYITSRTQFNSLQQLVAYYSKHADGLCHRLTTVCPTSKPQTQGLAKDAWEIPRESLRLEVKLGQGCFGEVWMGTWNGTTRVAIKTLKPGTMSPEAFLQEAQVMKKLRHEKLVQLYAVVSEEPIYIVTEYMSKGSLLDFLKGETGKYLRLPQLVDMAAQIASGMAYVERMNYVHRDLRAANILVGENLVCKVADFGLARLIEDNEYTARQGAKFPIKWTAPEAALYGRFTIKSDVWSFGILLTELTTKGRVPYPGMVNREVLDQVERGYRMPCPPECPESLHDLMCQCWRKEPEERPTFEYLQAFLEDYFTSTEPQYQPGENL
# Tyrosine-protein kinase ABL1, sequence (P00519 whole entry, the tested form may be a part): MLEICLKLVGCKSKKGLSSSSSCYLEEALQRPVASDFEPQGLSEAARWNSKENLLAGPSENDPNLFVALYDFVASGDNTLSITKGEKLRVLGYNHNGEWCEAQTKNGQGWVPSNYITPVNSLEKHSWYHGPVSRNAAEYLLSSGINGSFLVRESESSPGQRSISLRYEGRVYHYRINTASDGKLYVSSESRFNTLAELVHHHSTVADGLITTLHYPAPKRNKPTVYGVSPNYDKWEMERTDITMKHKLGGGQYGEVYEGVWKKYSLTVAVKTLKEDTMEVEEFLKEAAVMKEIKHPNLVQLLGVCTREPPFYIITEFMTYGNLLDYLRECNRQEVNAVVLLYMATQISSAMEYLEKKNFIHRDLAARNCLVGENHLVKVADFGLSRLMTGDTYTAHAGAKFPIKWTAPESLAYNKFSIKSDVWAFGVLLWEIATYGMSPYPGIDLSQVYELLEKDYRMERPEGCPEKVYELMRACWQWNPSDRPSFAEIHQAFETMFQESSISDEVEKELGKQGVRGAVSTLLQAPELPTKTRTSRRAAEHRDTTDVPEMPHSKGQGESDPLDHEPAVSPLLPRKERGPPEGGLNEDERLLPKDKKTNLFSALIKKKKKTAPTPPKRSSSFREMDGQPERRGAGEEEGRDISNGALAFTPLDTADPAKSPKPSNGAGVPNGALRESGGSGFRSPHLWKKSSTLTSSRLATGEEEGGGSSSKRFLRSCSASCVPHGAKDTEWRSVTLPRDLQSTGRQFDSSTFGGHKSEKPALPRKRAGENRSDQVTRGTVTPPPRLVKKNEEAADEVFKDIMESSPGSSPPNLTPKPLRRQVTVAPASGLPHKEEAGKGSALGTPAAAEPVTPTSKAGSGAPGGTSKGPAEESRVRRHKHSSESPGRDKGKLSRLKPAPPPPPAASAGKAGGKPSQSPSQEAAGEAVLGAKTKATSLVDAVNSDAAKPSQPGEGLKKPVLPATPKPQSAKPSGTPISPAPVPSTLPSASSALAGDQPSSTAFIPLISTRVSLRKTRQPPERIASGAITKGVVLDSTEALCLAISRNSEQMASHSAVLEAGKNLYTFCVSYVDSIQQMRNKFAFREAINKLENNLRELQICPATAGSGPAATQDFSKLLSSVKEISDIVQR
# Mast/stem cell growth factor receptor Kit, sequence (P10721 whole entry, the tested form may be a part): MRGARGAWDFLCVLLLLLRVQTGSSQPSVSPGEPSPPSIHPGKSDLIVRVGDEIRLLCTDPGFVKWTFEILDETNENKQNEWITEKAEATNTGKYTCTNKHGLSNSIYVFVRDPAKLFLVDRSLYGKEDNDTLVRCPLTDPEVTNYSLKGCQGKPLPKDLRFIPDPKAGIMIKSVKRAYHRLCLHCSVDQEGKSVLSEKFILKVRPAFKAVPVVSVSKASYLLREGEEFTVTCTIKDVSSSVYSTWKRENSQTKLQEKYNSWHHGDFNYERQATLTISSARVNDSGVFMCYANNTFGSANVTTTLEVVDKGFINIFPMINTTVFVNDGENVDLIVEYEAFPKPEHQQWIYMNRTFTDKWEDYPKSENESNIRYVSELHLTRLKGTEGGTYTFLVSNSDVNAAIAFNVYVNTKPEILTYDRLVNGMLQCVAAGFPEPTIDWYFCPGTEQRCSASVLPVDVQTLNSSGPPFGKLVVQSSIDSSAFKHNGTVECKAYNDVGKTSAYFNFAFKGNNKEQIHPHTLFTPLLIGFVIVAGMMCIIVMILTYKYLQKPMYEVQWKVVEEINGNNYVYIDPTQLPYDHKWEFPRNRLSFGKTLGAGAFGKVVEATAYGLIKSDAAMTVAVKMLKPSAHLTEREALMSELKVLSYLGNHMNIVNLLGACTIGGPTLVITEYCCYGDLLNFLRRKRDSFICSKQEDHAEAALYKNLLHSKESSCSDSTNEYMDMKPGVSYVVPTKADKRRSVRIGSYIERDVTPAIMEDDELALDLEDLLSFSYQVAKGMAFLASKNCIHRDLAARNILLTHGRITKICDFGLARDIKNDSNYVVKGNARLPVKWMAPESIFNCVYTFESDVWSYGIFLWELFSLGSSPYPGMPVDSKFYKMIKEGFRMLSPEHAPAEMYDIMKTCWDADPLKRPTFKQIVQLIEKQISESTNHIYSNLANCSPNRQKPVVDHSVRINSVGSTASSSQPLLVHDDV
SMILES,IC50 [1],IC50 [2],IC50 [3],IC50 [4],IC50 [5],clearance [6],Vd [7],half-life [8],AUC(0-t) at 24 h [9],AUC(0-inf) [10],MRT inf [11],inhibition [12],Imax [13],inhibition [14]
Cc1cn(-c2cc(NC(=O)c3ccc(C)c(Oc4ccccc4)c3)cc(C(F)(F)F)c2)cn1,13.4 µM,0.618 µM,> 10 µM,> 10 µM,> 10 µM,12.5 mL/min/kg,1.69 L/kg,2.15 h,508 ng·h/mL,541 ng·h/mL,2.27 h,,,
Cc1cn(-c2cc(NC(=O)c3ccc(C)c(Oc4cccc5ccncc45)c3)cc(N3CCN(C)CC3)c2)cn1,0.078 µM,0.227 µM,> 10 µM,3.29 µM,2.61 to 2.62 µM,50.8 mL/min/kg,6.7 L/kg,2.77 h,128 ng·h/mL,133 ng·h/mL,2.3 h,Dose-dependent effect,> 35%,
Cc1cn(-c2cc(NC(=O)c3ccc(C)c(C(=O)c4cccc(C#N)c4)c3)cc(N3CCN(C)CC3)c2)cn1,2.13 µM,> 10 µM,> 10 µM,> 10 µM,> 10 µM,81 mL/min/kg,4.7 L/kg,1.09 h,78 ng·h/mL,83 ng·h/mL,0.96 h,,,
Cc1ccc(C(=O)Nc2cccc(N3CCN(C)CC3)c2)cc1Nc1nccc(-c2ccc(F)cc2)n1,3.29 µM,0.093 µM,> 10 µM,> 10 µM,> 10 µM,,,,,,,,,
Cc1cn(-c2cc(NC(=O)c3ccc(C)c(Oc4ccccc4)c3)cc(N3CCN(C)CC3)c2)cn1,0.759 µM,> 10 µM,> 10 µM,7.66 µM,> 10 µM,17.5 mL/min/kg,9.26 L/kg,7.36 h,338 ng·h/mL,384 ng·h/mL,8.98 h,,20%,inactive
Cc1cc(-c2cc(NC(=O)c3ccc(C)c(Nc4nccc(-c5ccc(F)cc5)n4)c3)cc(N3CCN(C)CC3)c2)on1,10.7 µM,3.1 µM,> 10 µM,5.52 µM,> 10 µM,,,,,,,,,
Cc1ccc(C(=O)Nc2cc(N3CCN(C)CC3)cc(-n3cnc(C)c3)c2)cc1,26.3 µM,> 10 µM,> 10 µM,> 10 µM,> 10 µM,,,,,,,,,
Cc1cn(-c2cc(CN3CCC[C@H](N)C3)cc(NC(=O)c3ccc(C)c(Nc4nccc(-c5ccc(F)cc5)n4)c3)c2)cn1,0.428 µM,1.96 µM,> 10 µM,2.04 µM,> 10 µM,23.5 mL/min/kg,13.3 L/kg,10.8 h,243 ng·h/mL,297 ng·h/mL,10.4 h,,,
Cc1cn(-c2cc(CN3CCCC[C@H]3C(N)=O)cc(NC(=O)c3ccc(C)c(Nc4nccc(-c5ccc(F)cc5)n4)c3)c2)cn1,2.57 µM,9.87 µM,> 10 µM,> 10 µM,> 10 µM,,,,,,,,,

# Continued, values first:
IC50 [1],IC50 [2],IC50 [3],IC50 [4],IC50 [5],clearance [6],Vd [7],half-life [8],AUC(0-t) at 24 h [9],AUC(0-inf) [10],MRT inf [11],inhibition [12],Imax [13],inhibition [14],SMILES
9.28 µM,0.347 µM,> 10 µM,> 10 µM,> 10 µM,,,,,,,,,,Cc1cn(-c2cc(CCC(=O)O)cc(NC(=O)c3ccc(C)c(Nc4nccc(-c5ccccc5)n4)c3)c2)cn1
0.714 µM,2.57 µM,> 10 µM,5.42 µM,> 10 µM,35.7 mL/min/kg,5.65 L/kg,3.29 h,166 ng·h/mL,187 ng·h/mL,2.66 h,,,,Cc1cn(-c2cc(CN3CCN(C)CC3)cc(NC(=O)c3ccc(C)c(Nc4nccc(-c5ccccc5)n4)c3)c2)cn1
0.758 µM,2.88 µM,> 10 µM,> 10 µM,> 10 µM,32.8 mL/min/kg,4.3 L/kg,2.21 h,189 ng·h/mL,204 ng·h/mL,2.16 h,Dose-dependent effect,> 35%,,Cc1cn(-c2cc(NC(=O)c3ccc(C)c(Nc4nccc(-c5ccccc5)n4)c3)cc(N3CCN(C)CC3)c2)cn1
14 µM,> 10 µM,> 10 µM,> 10 µM,> 10 µM,,,,,,,,,,Cc1cn(-c2cc(CN3CCCC[C@H]3C(=O)O)cc(NC(=O)c3ccc(C)c(Nc4nccc(-c5ccc(F)cc5)n4)c3)c2)cn1
13.4 µM,6 µM,> 10 µM,> 10 µM,> 10 µM,110 mL/min/kg,1.72 L/kg,0.216 h,58.5 ng·h/mL,63.7 ng·h/mL,0.239 h,,,,Cc1cn(-c2cc(CCS(N)(=O)=O)cc(NC(=O)c3ccc(C)c(Nc4nccc(-c5ccccc5)n4)c3)c2)cn1
7.41 µM,0.302 µM,,> 10 µM,> 10 µM,,,,,,,,,,CCCCc1cc(NC(=O)c2ccc(C)c(Nc3nccc(-c4ccccc4)n3)c2)cc(-n2cnc(C)c2)c1
40.1 µM,0.79 µM,> 10 µM,> 10 µM,> 10 µM,,,,,,,,,,Cc1cn(-c2cc(NC(=O)c3ccc(C)c(Nc4nccc(-c5ccc(F)cc5)n4)c3)cc(N3CCOCC3)c2)cn1
0.491 µM,1.49 µM,,1.51 µM,4.36 µM,52.5 mL/min/kg,3.74 L/kg,1.64 h,116 ng·h/mL,127 ng·h/mL,1.19 h,,,,Cc1cn(-c2cc(NC(=O)c3ccc(C)c(Nc4nccc(-c5ccccc5)n4)c3)cc(N3CCNCC3)c2)cn1
8.4 µM,0.592 µM,,2.48 µM,> 10 µM,,,,,,,,,,Cc1cn(-c2cc(NC(=O)c3ccc(C)c(Nc4nccc(-c5ccccc5)n4)c3)cc(C(F)(F)F)c2)cn1
9.8 µM,,,,,,,,,,,,,,Cc1cn(-c2cc(NC(=O)c3ccc(C)c(Nc4nccc(-c5cccnc5)n4)c3)cc(C(F)(F)F)c2)cn1 [NILOTINIB]
11.3 µM,2.77 µM,> 10 µM,> 10 µM,> 10 µM,,,,,,,,,,Cc1cn(-c2cc(/C=C/C(=O)O)cc(NC(=O)c3ccc(C)c(Nc4nccc(-c5ccccc5)n4)c3)c2)cn1
